Values after ≈ are worked out from the molar mass of the structure shown. Active and inactive are the calls of the source. No cut-off for these calls is given here. Some results are limits rather than exact numbers.

A short description of series [1]: Cytotoxicity against human MRC5 cells assessed as reduction in cell viability incubated for 72 hrs by MTT assay. It counts as toxicity, cell-based.
Series [2] concerns Vero C1008. Put plainly: Downregulation of PGES-2 level in African green monkey Vero E6 cells infected with SARS CoV-2 at 25 uM pre-infected for 90 mins followed by removal of viral inoculum and subsequent addition of compound measured after 24 hrs post-infection. It counts as functional, cell-based. The following applies: Chlorocebus sabaeus, time 1350.0 min.
The test system of series [3] is MRC5. Description: Downregulation of PGES-2 level in human MRC5 cells infected with HCoV-OC43 at 25 uM pre-infected for 90 mins followed by removal of viral inoculum and subsequent addition of compound measured after 48 hrs post-infection. It counts as functional, cell-based. The following applies: time 2790.0 min. The gist of the method: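 MRC-5 cells infected with HCoV-OC43 for 90 min at 37 °C; inoculum removed, then treated at 25 µM or with 0.1% DMSO. Whole-cell lysates collected 48 h p.i. and blotted for PGES-2, normalised to β-actin.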

The test system of series [4] is MRC5. Description: Downregulation of PGES-2 level in human MRC5 cells infected with HCoV-229E at 25 uM pre-infected for 90 mins followed by removal of viral inoculum and subsequent addition of compound measured after 24 hrs post-infection. It counts as functional, cell-based. The following applies: time 1350.0 min.
Series [5] is described as follows: Kinetic solubility in universal buffer incubated for 90 mins by microplate shaker method. It counts as physicochemical. The following applies: for Kinetic_solubility: buffer, 1.5 h, BLD = below limit of detection; for solubility kinetic at 1.5 h: universal buffer, read-out: Kinetic_solubility. The gist of the method: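 Universal buffer (45 mM each ethanolamine, NaH2PO4 and sodium acetate) at pH 7.4; compound at 100 µM final, 5% DMSO. Shaken 90 min at 25 °C, vacuum-filtered, filtrate diluted with ACN/DMSO. UV absorbance at λmax quantified against an external calibration curve (3.13–100 µM); result corrected by ×1.25.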

The nature of series [6]: Cytotoxicity against African green monkey Vero cells assessed as reduction in cell viability incubated for 72 hrs by MTT assay. It counts as toxicity, cell-based. The settings on record: chlorocebus sabaeus.
The subject of another series is HEK-293T. Put plainly: Downregulation of PGES-2 level in HEK293T cells at 25 uM incubated for 2 to 8 hrs by Western blot analysis. It counts as functional, cell-based. The settings on record: Homo sapiens, time 2-8 hrs. The procedure, abridged: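 Uninfected 293T cells treated at 25 µM or with 0.1% DMSO and harvested at several times after treatment. Western blot with anti-PGES-2 antibody; β-actin as loading control.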

The test system of series [7] is SARS-CoV-2. Description: Antiviral activity against SARS CoV-2 NL/2020 infected in African green monkey Vero E6 cells incubated for 3 days by plaque reduction assay. It counts as functional, organism-based. The following applies: Severe acute respiratory syndrome coronavirus 2, NL/2020, Vero C1008, 72 h.
In the next series the test system is Human coronavirus OC43. Description: Antiviral activity against HCoV-OC43 infected in human MRC5 cells incubated for 3 days by plaque reduction assay. It counts as functional, organism-based. The following applies: Betacoronavirus 1, MRC5, 72 h.
For series [8], the system named is SARS-CoV-2. Put plainly: Antiviral activity against SARS CoV-2 infected in human Calu-3 cells measured after 36 hrs. It counts as functional, organism-based. The settings on record: Severe acute respiratory syndrome coronavirus 2, Calu-3, 36 h.
Series [9] deals with von Hippel-Lindau disease tumor suppressor-SARS-Cov-2 polyprotein (Severe acute respiratory syndrome coronavirus 2, UniProt P40337+P0DTD1). Description: PROTAC activity at human VHL/virus-expressed MPro in human Calu-3 cells infected with SARS CoV-2 assessed as protein degradation incubated for 48 hrs by Western blot analysis. It counts as cell-based.
Sequence of von Hippel-Lindau disease tumor suppressor-SARS-Cov-2 polyprotein (P40337 whole entry, other chains not shown): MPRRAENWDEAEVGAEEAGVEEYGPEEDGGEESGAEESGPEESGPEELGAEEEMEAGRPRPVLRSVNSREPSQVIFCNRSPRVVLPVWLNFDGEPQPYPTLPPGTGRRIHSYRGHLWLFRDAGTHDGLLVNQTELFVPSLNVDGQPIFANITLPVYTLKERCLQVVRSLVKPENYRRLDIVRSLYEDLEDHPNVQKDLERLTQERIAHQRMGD
Series [10] is described as follows: Chemical stability of compound in DMEM at pH 7.4 assessed as compound remaining at 1 uM measured after 24 hrs by LC-MS analysis. It counts as physicochemical. The settings on record: read-out: Stability. The gist of the method:
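Compound at 1 and 10 µM (0.1% DMSO) incubated at 37 °C in DMEM pH 7.4 with 10% FBS and penicillin/streptomycin. Samples at 0 and 24 h, quenched in cold acetonitrile with labetalol internal standard, analysed by LC-MS/MS; duplicates.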

The nature of series [11]: Cytotoxicity against human Calu-3 cells incubated for 72 hrs by MTT assay. It counts as toxicity, cell-based.
A short description of series [12]: Metabolic stability in human liver microsomes assessed as half life measured upto 60 mins by LC/MS-MS analysis. It counts as ADME, Microsome. The procedure, abridged:
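Compound at 10 µM (0.1% DMSO) pre-incubated 5 min at 37 °C with human liver microsomes (0.5 mg/mL, 10-donor pool) in 0.1 M phosphate pH 7.4. Reaction started with 1 mM NADPH. Samples at 0, 5, 15, 30 and 60 min, quenched in cold acetonitrile with labetalol, analysed by LC-MS/MS; n=3.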

Another series has as its system Human coronavirus 229E. Put plainly: Antiviral activity against HCoV-229E infected in human MRC5 cells incubated for 3 days by plaque reduction assay. It counts as functional, organism-based. The settings on record: MRC5, 72 h.
Series [13] in a line: Cytotoxicity against African green monkey Vero cells. It counts as toxicity, cell-based. The following applies: chlorocebus sabaeus.
Series [14] relates to SARS-CoV-2. Description: Antiviral activity against SARS CoV-2 NL/2020. It counts as functional, organism-based. The settings on record: Severe acute respiratory syndrome coronavirus 2, NL/2020.
The target in series [15] is Replicase polyprotein 1ab (Severe acute respiratory syndrome coronavirus 2, UniProt P0DTD1). Description: Binding affinity to NT650-labeled recombinant SARS CoV-2 MPro assessed as protein stability by measuring dissociation constant by MST analysis.
Series [16] deals with Vero C1008. Description: Cytotoxicity against African green monkey Vero E6 cells assessed as reduction in cell viability incubated for 72 hrs by Alamar blue assay. It counts as toxicity, cell-based. The following applies: chlorocebus sabaeus, vero c1008, 72 h.
Series [17] concerns SARS-CoV-2. Put plainly: Antiviral activity against SARS CoV-2 infected in African green monkey Vero E6 cells assessed as reduction in viral replication by plaque reduction assay. It counts as functional, organism-based. The following applies: Severe acute respiratory syndrome coronavirus 2.

Take `COc1ccc2c(c1)c(CC(=O)NCCCCCCC(=O)N[C@H](C(=O)N1C[C@H](O)C[C@H]1C(=O)N[C@@H](C)c1ccc(-c3scnc3C)cc1)C(C)(C)C)c(C)n2C(=O)c1ccc(Cl)cc1`: the CC50 at 72 h was more than 250 µM in [1] and more than 200 µM in series [6]. Besides, the result with Vero C1008 [2], with MRC5 [3], with MRC5 [4] and in the series on HEK-293T was inactive. Moreover, the Kinetic_solubility entry in series [5] was “Bld”.
With `COc1ccc2c(c1)c(CC(=O)NCCCCCCNc1cc3c(cc1F)C(=O)N(C1CCC(=O)NC1=O)C3=O)c(C)n2C(=O)c1ccc(Cl)cc1` (stereo not drawn), the EC50 in the series on SARS-CoV-2 [7] was more than 25 µM. In addition, the CC50 at 72 h in series [6] is more than 125 µM.
In the case of `COc1ccc2c(c1)c(CC(=O)N1CCN(CC(=O)N[C@H](C(=O)N3C[C@H](O)C[C@H]3C(=O)N[C@@H](C)c3ccc(-c4scnc4C)cc3)C(C)(C)C)CC1)c(C)n2C(=O)c1ccc(Cl)cc1`, the half-maximal cytotoxic concentration (CC50) at 72 h in series [1], in series [11] and in series [6] was more than 125 µM throughout. For the same compound, the outcome with Vero C1008 [2], in the series on MRC5 [3], in the series on MRC5 [4] and with HEK-293T was inactive. Further, the EC50 with SARS-CoV-2 [7] worked out at 10.8 µM; in the series with Human coronavirus OC43 it was 1.6 µM; with SARS-CoV-2 [8], 0.89 µM; with Human coronavirus 229E, 6.5 µM. For the same compound, the DC50 in series [9] was 1.34 µM. The remaining at 24 h, 1 µM in [10] is more than 70%. Further, in series [5], the Kinetic_solubility result is listed as “Bld”. The half-life in series [12] was more than 1 h.
In the case of `COc1ccc2c(c1)c(CC(=O)NCCCCNc1cc3c(cc1F)C(=O)N(C1CCC(=O)NC1=O)C3=O)c(C)n2C(=O)c1ccc(Cl)cc1` (stereo not drawn), the EC50 with SARS-CoV-2 [7] was more than 25 µM. In addition, the CC50 at 72 h in [6] was more than 125 µM.
Compound `CC(C)(C)NC(=O)N[C@H](C(=O)N1C[C@H]2[C@@H]([C@H]1C(=O)NC(CC1CCC1)C(=O)C(N)=O)C2(C)C)C(C)(C)C` (stereo partly drawn) [BOCEPREVIR] displayed a CC50 in [13] of more than 500 µM. This compound also registered an EC50 in the series with SARS-CoV-2 [14] of 22 µM.
Consider `COc1ccc2c(c1)c(CC(=O)N1CCN(CCCCCC(=O)N[C@H](C(=O)N3C[C@H](O)C[C@H]3C(=O)N[C@@H](C)c3ccc(-c4scnc4C)cc3)C(C)(C)C)CC1)c(C)n2C(=O)c1ccc(Cl)cc1`, for which the figures for the CC50 at 72 h in [1] and in [6] were 20 µM and more than 125 µM, respectively. For the same compound, in the series with SARS-CoV-2 [7], the EC50 was more than 25 µM. In [5], the Kinetic_solubility entry is on record as “Bld”.
Take `COc1ccc2c(c1)c(CC(=O)O)c(C)n2C(=O)c1ccc(Cl)cc1` [INDOMETHACIN]: in series [15], the Kd was 129 µM.
`COc1ccc2c(c1)c(CC(=O)NCCN1CCN(CCOCCOCC(=O)N[C@H](C(=O)N3C[C@H](O)C[C@H]3C(=O)N[C@@H](C)c3ccc(-c4scnc4C)cc3)C(C)(C)C)CC1)c(C)n2C(=O)c1ccc(Cl)cc1`: the CC50 at 72 h in [1] is 12.3 µM; in [6], more than 125 µM. Also, the concentration giving a half-maximal response (EC50) in the series on SARS-CoV-2 [7] was more than 25 µM. The solubility kinetic at 1.5 h in series [5] came to 26 µM (≈ 27.1 µg/mL).
Consider `COc1ccc2c(c1)c(CC(=O)NCCN1CCN(C(=O)CCC(=O)N[C@H](C(=O)N3C[C@H](O)C[C@H]3C(=O)N[C@@H](C)c3ccc(-c4scnc4C)cc3)C(C)(C)C)CC1)c(C)n2C(=O)c1ccc(Cl)cc1`, for which the outcome in the series with Vero C1008 [2], with MRC5 [3], in the series with MRC5 [4] and in the series with HEK-293T was inactive. The remaining at 24 h, 1 µM in series [10] is more than 70%. Also, the solubility kinetic at 1.5 h in series [5] came out at 6 µM (≈ 5.97 µg/mL). Further, the 50% cytotoxic concentration (CC50) at 72 h in series [6] is more than 250 µM. Moreover, the half-life in [12] was more than 1 h.
For `COc1ccc2c(c1)c(CC(=O)N1CCN(CC(=O)N[C@H](C(=O)N3C[C@@H](O)C[C@H]3C(=O)N[C@@H](C)c3ccc(-c4scnc4C)cc3)C(C)(C)C)CC1)c(C)n2C(=O)c1ccc(Cl)cc1`, in the series on Vero C1008 [16], the Activity entry is “Toxic”.
In the case of `COc1ccc2c(c1)c(CC(=O)NCCCN1CCN(CCCNC(=O)CCC(=O)N[C@H](C(=O)N3C[C@H](O)C[C@H]3C(=O)N[C@@H](C)c3ccc(-c4scnc4C)cc3)C(C)(C)C)CC1)c(C)n2C(=O)c1ccc(Cl)cc1`, the CC50 at 72 h in series [1] and in series [6] was more than 125 µM in each case. For the same compound, the EC50 was more than 25 µM in the series on SARS-CoV-2 [7], 16 µM in the series with Human coronavirus OC43 and more than 25 µM with Human coronavirus 229E. Moreover, the solubility kinetic at 1.5 h in series [5] worked out at 9.4 µM (≈ 10 µg/mL).
Regarding `COc1ccc2c(c1)c(CC(=O)NCCN1CCN(C(=O)CCC(=O)N[C@H](C(=O)N3C[C@@H](O)C[C@H]3C(=O)N[C@@H](C)c3ccc(-c4scnc4C)cc3)C(C)(C)C)CC1)c(C)n2C(=O)c1ccc(Cl)cc1`, in the series with SARS-CoV-2 [17], the outcome was inactive.
Regarding `COc1ccc2c(c1)c(CC(=O)N1CCN(CCC(=O)N[C@H](C(=O)N3C[C@H](O)C[C@H]3C(=O)N[C@@H](C)c3ccc(-c4scnc4C)cc3)C(C)(C)C)CC1)c(C)n2C(=O)c1ccc(Cl)cc1`, the CC50 at 72 h in series [1] is 13.5 µM; in [6], more than 125 µM. For the same compound, in the series with SARS-CoV-2 [7], the EC50 was more than 25 µM. In addition, in series [5], the Kinetic_solubility result is on record as “Bld”.
`COc1ccc2c(c1)c(CC(=O)NCCCCCCCCCCNc1cc3c(cc1F)C(=O)N(C1CCC(=O)NC1=O)C3=O)c(C)n2C(=O)c1ccc(Cl)cc1` (stereo not drawn): in the series on SARS-CoV-2 [7], the EC50 is more than 25 µM. Moreover, the CC50 at 72 h in [6] was more than 125 µM.
For `COc1ccc2c(c1)c(CC(=O)N1CCN(CCOCCOCC(=O)N[C@H](C(=O)N3C[C@H](O)C[C@H]3C(=O)N[C@@H](C)c3ccc(-c4scnc4C)cc3)C(C)(C)C)CC1)c(C)n2C(=O)c1ccc(Cl)cc1`, the CC50 at 72 h in series [1] was 22 µM; in series [6], more than 125 µM. This compound also returned an EC50 in the series with SARS-CoV-2 [7] of more than 25 µM. Moreover, in series [5], the solubility kinetic at 1.5 h is 7.7 µM (≈ 7.69 µg/mL).

For the origin of these results see ChEMBL document CHEMBL5512625, “Design, synthesis, and biological evaluation of first-in-class indomethacin-based PROTACs degrading SARS-CoV-2 main protease and with broad-spectrum antiviral activity” (Eur J Med Chem, 2024).
